{
  "source": "ChEMBL document CHEMBL1156875",
  "about": "“Anti-influenza drug discovery: structure-activity relationship and mechanistic insight into novel angelicin derivatives” (J Med Chem, 2010)",
  "key": {"Influenza A virus [1]": {"test_system": "Influenza A virus", "assay": "Antiviral activity against human influenza A virus A/TW/141/04 (H1N1) in MDCK cells assessed as reduction of virus-induced cytopathic effect", "format": "functional, organism-based", "how_it_was_run": "(§1)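 MDCK cells (1.1 × 10^5 cells/mL in DMEM + 10% FBS) grown 24-30 h at 37 C to about 90% confluency. Virus (100 TCID50) premixed with serially diluted compound, adsorbed 1 h at 37 C. Overlay of serum-free DMEM with trypsin 2.5 μg/mL and 0.1% DMSO, then 72 h at 37 C. Formaldehyde fixation, crystal violet stain, A570. IC50 = 50% CPE reduction versus virus control. Triplicate, at least two runs.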"}, "Influenza A virus [2]": {"test_system": "Influenza A virus", "assay": "Antiviral activity against human influenza A virus A/WSN/33 (H1N1) in MDCK cells assessed as reduction of virus-induced cytopathic effect", "format": "functional, organism-based", "settings": "A/WSN/1933(H1N1)", "how_it_was_run": "as §1"}, "Influenza B virus [3]": {"test_system": "Influenza B virus", "assay": "Antiviral activity against human influenza B virus B/TW/99/07 in MDCK cells assessed as reduction of virus-induced cytopathic", "format": "functional, organism-based", "settings": "B/TW/99/07, MDCK", "how_it_was_run": "as §1"}, "Influenza B virus [4]": {"test_system": "Influenza B virus", "assay": "Antiviral activity against human influenza B virus B/TW/70325/05 in MDCK cells assessed as reduction of virus-induced cytopathic", "format": "functional, organism-based", "settings": "B/TW/70325/05, MDCK", "how_it_was_run": "as §1"}, "Influenza A virus [5]": {"test_system": "Influenza A virus", "assay": "Antiviral activity against human influenza A virus A/TW/3446/04 (H3N2) in MDCK cells assessed as reduction of virus-induced cytopathic effect", "format": "functional, organism-based", "how_it_was_run": "as §1"}, "Influenza B virus [6]": {"test_system": "Influenza B virus", "assay": "Antiviral activity against human influenza B virus B/TW/710/05 in MDCK cells assessed as reduction of virus-induced cytopathic", "format": "functional, organism-based", "settings": "B/TW/710/05, MDCK", "how_it_was_run": "as §1"}, "[7]": {"assay": "Cytotoxicity against MDCK cells after 72 hrs", "format": "cell-based, Canis lupus familiaris", "settings": "dog", "how_it_was_run": "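Uninfected MDCK monolayers (seeded at 1.1 × 10^5 cells/mL, grown 24-30 h to about 90% confluency) exposed to graded compound concentrations for 72 h at 37 C. Read by formaldehyde fixation, 0.1% crystal violet staining and absorbance at 570 nm. CC50 = concentration reducing viability to 50% of control. Triplicate, repeated at least twice.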"}, "Influenza A virus [8]": {"test_system": "Influenza A virus", "assay": "Antiviral activity against human influenza A virus A/WSN/33 (H1N1) in MDCK cells assessed as reduction of dsRNA by immunofluorescence microscopic analysis", "format": "functional, organism-based", "settings": "A/WSN/1933(H1N1)", "how_it_was_run": "(§2)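 Influenza-infected MDCK cells examined by immunofluorescence microscopy with anti-dsRNA, anti-NP and anti-M1 antibodies to visualise viral RNA and proteins.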"}, "Influenza A virus [9]": {"test_system": "Influenza A virus", "assay": "Antiviral activity against human influenza A virus A/WSN/33 (H1N1) assessed as inhibition of guinea pig red blood cells at 25 uM by hemagglutinination inhibition assay", "format": "functional, organism-based", "settings": "A/WSN/1933(H1N1)", "how_it_was_run": "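Hemagglutination inhibition format: A/WSN/33 attachment to guinea pig red blood cells tested with compound at 25 μM.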"}, "Influenza A virus [10]": {"test_system": "Influenza A virus", "assay": "Antiviral activity against human influenza A virus A/WSN/33 (H1N1) in MDCK cells assessed as reduction of plaque formation at 100 nM", "format": "functional, organism-based", "settings": "A/WSN/1933(H1N1)", "how_it_was_run": "(§3)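 Six-well MDCK monolayers (5.5 × 10^5 cells/well, overnight) infected with about 125 PFU/well of A/WSN/33 with or without compound, adsorbed 1 h at 37 C, then washed with HBSS. Agarose 0.3% overlay in trypsin-containing serum-free medium carrying the same compound level, 48 h at 37 C, 5% CO2. Fixed, crystal violet stained, plaques counted relative to virus control.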"}, "Influenza A virus [11]": {"test_system": "Influenza A virus", "assay": "Antiviral activity against human influenza A virus A/WSN/33 (H1N1) in MDCK cells assessed as prevention of progeny formation up to 4 hrs by time-of-addition study", "format": "functional, organism-based", "settings": "A/WSN/1933(H1N1)", "how_it_was_run": "(§4)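 MDCK (2.4 × 10^5 cells/well, six-well) infected at MOI 0.001 on ice for 1 h, washed, fresh medium set as 0 h pi. Compound at 1 μM present only during −1 to 0, 0-2, 2-4, 4-6 or 6-8 h, then washed off. Incubated in fresh medium to 12 h pi; supernatant virus yield titrated by plaque assay.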"}, "Influenza A virus [12]": {"test_system": "Influenza A virus", "assay": "Antiviral activity against human influenza A virus A/WSN/33 (H1N1) in MDCK cells assessed as reduction of NP protein by immunofluorescence microscopic analysis", "format": "functional, organism-based", "settings": "A/WSN/1933(H1N1)", "how_it_was_run": "as §2"}, "Influenza A virus [13]": {"test_system": "Influenza A virus", "assay": "Antiviral activity against human influenza A virus A/WSN/33 (H1N1) in MDCK cells assessed as reduction of M1 protein by immunofluorescence microscopic analysis", "format": "functional, organism-based", "settings": "A/WSN/1933(H1N1)", "how_it_was_run": "as §2"}, "Influenza A virus [14]": {"test_system": "Influenza A virus", "assay": "Antiviral activity against human influenza A virus A/WSN/33 (H1N1) in MDCK cells assessed as prevention of progeny formation after 4 to 8 hrs by time-of-addition study", "format": "functional, organism-based", "settings": "A/WSN/1933(H1N1)", "how_it_was_run": "as §4"}, "Influenza A virus [15]": {"test_system": "Influenza A virus", "assay": "Antiviral activity against human influenza A virus A/WSN/33 (H1N1) in MDCK cells assessed as reduction of plaque formation at 20 nM", "format": "functional, A/WSN/1933(H1N1)", "set-up": "scale not given: the % may be the effect or the level left", "how_it_was_run": "as §3"}},
  "note": "pIC50: −log10 of the molar value. Active and inactive are the calls of the source. The calls are words filed in the database; no cut-off is given here.",
  "data": [
    {"smiles": "CC(=O)N[C@H]1[C@H]([C@H](O)[C@H](O)CO)OC(C(=O)O)=C[C@@H]1NC(=N)N", "note": "[ZANAMIVIR]", "values": [
      {"measurement": "pIC50", "setting": "Influenza A virus [1]", "value": 6.46},
      {"measurement": "pIC50", "setting": "Influenza A virus [2]", "value": 7.22},
      {"measurement": "pIC50", "setting": "Influenza B virus [3]", "value": 7.00},
      {"measurement": "pIC50", "setting": "Influenza B virus [4]", "value": 7.70},
      {"measurement": "pIC50", "setting": "Influenza A virus [5]", "value": 7.52},
      {"measurement": "pIC50", "setting": "Influenza B virus [6]", "value": 7.52}
    ]},
    {"smiles": "Cc1cc(=O)oc2c1ccc1oc(C(=O)c3cccs3)c(-c3ccccc3)c12", "values": [
      {"measurement": "CC50 at 72 h", "setting": "[7]", "value": "> 25000", "unit": "nM"},
      {"measurement": "Activity", "setting": "Influenza A virus [8]", "value": "Active"},
      {"measurement": "pIC50", "setting": "Influenza A virus [1]", "value": 7.05},
      {"measurement": "pIC50", "setting": "Influenza A virus [2]", "value": 7.15},
      {"measurement": "Activity", "setting": "Influenza A virus [9]", "value": "inactive"},
      {"measurement": "pIC50", "setting": "Influenza B virus [3]", "value": 7.40},
      {"measurement": "Activity", "setting": "Influenza A virus [10]", "value": "Active"},
      {"measurement": "pIC50", "setting": "Influenza B virus [4]", "value": 7.05},
      {"measurement": "pIC50", "setting": "Influenza A virus [5]", "value": 6.82},
      {"measurement": "Activity", "setting": "Influenza A virus [11]", "value": "Active"},
      {"measurement": "Activity", "setting": "Influenza A virus [12]", "value": "Active"},
      {"measurement": "Activity", "setting": "Influenza A virus [13]", "value": "Active"},
      {"measurement": "Activity", "setting": "Influenza A virus [14]", "value": "inactive"},
      {"measurement": "pIC50", "setting": "Influenza B virus [6]", "value": 7.05},
      {"measurement": "Activity", "setting": "Influenza A virus [15]", "value": 50, "unit": "%"}
    ]},
    {"smiles": "Cc1cc(=O)oc2c1ccc1oc(C(O)c3ccccc3)c(-c3ccccc3)c12", "note": "(stereo not given)", "values": [
      {"measurement": "CC50 at 72 h", "setting": "[7]", "value": "> 25000", "unit": "nM"},
      {"measurement": "pIC50", "setting": "Influenza A virus [2]", "value": 6.49}
    ]},
    {"smiles": "O=C(c1ccccc1)c1oc2ccccc2c1-c1ccccc1", "values": [
      {"measurement": "CC50 at 72 h", "setting": "[7]", "value": 5270, "unit": "nM"},
      {"measurement": "pIC50", "setting": "Influenza A virus [2]", "value": "< 4.60"}
    ]},
    {"smiles": "Cc1cc(=O)oc2c1ccc1oc(C(=O)c3ccccc3)c(-c3ccco3)c12", "values": [
      {"measurement": "CC50 at 72 h", "setting": "[7]", "value": "> 25000", "unit": "nM"},
      {"measurement": "pIC50", "setting": "Influenza A virus [2]", "value": 6.19}
    ]},
    {"smiles": "Cc1cc(=O)oc2c1ccc1oc(C(=O)c3ccccc3)c(-c3cccc([N+](=O)[O-])c3)c12", "values": [
      {"measurement": "CC50 at 72 h", "setting": "[7]", "value": "> 25000", "unit": "nM"},
      {"measurement": "pIC50", "setting": "Influenza A virus [2]", "value": 6.60}
    ]},
    {"smiles": "Cc1cc2ccc3oc(C(=O)c4ccccc4)c(-c4ccccc4)c3c2oc1=O", "values": [
      {"measurement": "CC50 at 72 h", "setting": "[7]", "value": "> 25000", "unit": "nM"},
      {"measurement": "pIC50", "setting": "Influenza A virus [2]", "value": 5.55}
    ]},
    {"smiles": "Cc1cc(=O)oc2c1ccc1oc(C(=O)c3ccc(Cl)cc3)c(-c3ccccc3)c12", "values": [
      {"measurement": "CC50 at 72 h", "setting": "[7]", "value": "> 25000", "unit": "nM"},
      {"measurement": "pIC50", "setting": "Influenza A virus [2]", "value": 4.65}
    ]},
    {"smiles": "Cc1cc(=O)oc2c1ccc1sc(C(=O)c3ccccc3)c(-c3ccccc3)c12", "values": [
      {"measurement": "CC50 at 72 h", "setting": "[7]", "value": "> 25000", "unit": "nM"},
      {"measurement": "pIC50", "setting": "Influenza A virus [2]", "value": 6.14}
    ]}
  ]
}
